High-throughput results as filed in PubChem BioAssay.
A selection: hits, their analogues and other compounds. The true share with any hit is near 1.5%.
SENP1 inh: SENP1 (human) catalytic domain inhibition | Q9P0U3 | recombinant SENP1 catalytic domain, CyPet-SUMO1-YPet FRET cleavage | inhibition, % at 10 µM | 360,000 tested, 0.21% active | AID 624204;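 active means inhibition at least 30% at 10 µM, raw YFP signal under a set limit, fluorescence ratio 0.5 to 1.5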;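 further: 0% = enzyme with DMSO and 100% = no enzyme wells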
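Test system: recombinant human SENP1 catalytic domain, His6-tagged / Medium: pH 8 Tris buffer with EDTA, NaCl, BME, BSA, NP40, catalase / Also added: SUMO1 FRET substrate flanked by Cypet and Ypet, 25 nM / Times: 50 min reaction at room temperature / Signal: FRET, CFP and YFP emission / Control set: no-enzyme low control and enzyme-plus-DMSO high control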
Myeloid diff MLP: promotes myeloid progenitor differentiation; ER-HoxA9 myeloid progenitors, lysozyme-GFP differentiation, flow cytometry; calls only at 10 µM; 360,000 tested, 1% active; AID 624256;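 active means normalized GFP-positive differentiation at or above the plate's own cutoff, the solvent-only control mean plus 3 SD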;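 further: cells exposed to compound for four days before flow analysis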
Platelet DG rel: platelet dense granule release activity; human platelet-rich plasma, SFLLRN dense granule ATP release, luminescence; inhibition, %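 (compounds screened at 7.5 µM in platelet-rich plasma)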; 300,000 tested, 0.22% active; AID 1663;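 active means mean replicate score, as percent of positive control, at or above 50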
VLA-4 inh: inhibition in a human VLA-4 binding assay; inhibition, % (about 7 µM as worked out from the volumes in the protocol); VLA-4 expressing cells, ligand binding flow cytometry; P13612; 330,000 tested, 0.2% active; in the data active means inhibition above about 50%
Target sequence (P13612 whole entry, looked up): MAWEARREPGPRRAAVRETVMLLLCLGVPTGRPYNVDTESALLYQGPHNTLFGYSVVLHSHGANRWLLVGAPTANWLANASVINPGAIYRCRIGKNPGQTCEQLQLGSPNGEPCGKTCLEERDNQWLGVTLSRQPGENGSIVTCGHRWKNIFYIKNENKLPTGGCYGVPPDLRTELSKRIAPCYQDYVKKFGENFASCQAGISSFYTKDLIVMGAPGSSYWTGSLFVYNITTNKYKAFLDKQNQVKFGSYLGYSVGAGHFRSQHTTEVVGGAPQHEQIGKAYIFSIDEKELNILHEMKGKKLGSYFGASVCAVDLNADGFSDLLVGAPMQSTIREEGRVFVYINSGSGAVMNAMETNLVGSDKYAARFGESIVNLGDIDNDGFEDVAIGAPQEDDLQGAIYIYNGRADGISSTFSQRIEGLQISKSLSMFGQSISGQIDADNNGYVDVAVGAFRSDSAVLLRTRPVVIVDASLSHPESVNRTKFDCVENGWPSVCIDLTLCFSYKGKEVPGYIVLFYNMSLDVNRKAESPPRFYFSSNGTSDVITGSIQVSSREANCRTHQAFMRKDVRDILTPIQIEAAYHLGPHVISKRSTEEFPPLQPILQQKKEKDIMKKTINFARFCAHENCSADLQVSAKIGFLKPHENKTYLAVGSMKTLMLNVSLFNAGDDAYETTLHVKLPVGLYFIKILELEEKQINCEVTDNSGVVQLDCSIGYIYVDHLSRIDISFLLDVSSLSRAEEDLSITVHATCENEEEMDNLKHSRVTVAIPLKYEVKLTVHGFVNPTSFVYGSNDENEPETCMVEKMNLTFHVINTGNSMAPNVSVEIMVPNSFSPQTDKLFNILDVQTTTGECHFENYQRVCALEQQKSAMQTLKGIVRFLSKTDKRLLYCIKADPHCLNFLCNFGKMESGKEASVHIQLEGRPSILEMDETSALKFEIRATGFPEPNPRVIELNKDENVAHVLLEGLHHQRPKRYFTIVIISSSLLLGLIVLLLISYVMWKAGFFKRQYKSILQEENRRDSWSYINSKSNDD
SENP1 inh conf: confirmation of human SENP1 SUMO protease inhibitors; inhibition, % at 10 µM; 520 tested, 34% active; AID 651678; shares compounds with SENP1 inh; recombinant SENP1, CyPet-SUMO1-YPet FRET cleavage; in the data active means inhibition mostly above about 35%, no sharp cut-off; inactive means mostly below about 32%;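 further: 0% = enzyme with DMSO and 100% = no enzyme control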
SENP1 kin conf: SENP1 (human) inhibition, kinetic confirmation; shares compounds with SENP1 inh; recombinant SENP1, CyPet-SUMO1-YPet FRET kinetic cleavage; inhibition, % at 10 µM; 520 tested, 26% active; AID 651690; in the data active means inhibition mostly above about 32%, no sharp cut-off; inactive means mostly below about 29%;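 further: 0% = DMSO with enzyme and 100% = no enzyme substrate only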
Myeloid diff CP1: myeloid differentiation induction; shares compounds with Myeloid diff MLP; calls only; ER-HoxA9 myeloid progenitors, GFP/Mac1 double-positive flow; AID 651706; 2,300 tested, 2% active;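 active means share of green or green-and-red cells above 9 and 9% in run 1 or 4 and 3% in run 2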
GFP autofluor: flagged as fluorescent in myeloid differentiation counter-screen; ER-HoxA9 myeloid progenitors, no estrogen, GFP autofluorescence flow cytometry; vehicle wells 0%, positive control 100%; 2,300 tested, 7.4% active; AID 651707; shares compounds with Myeloid diff MLP; fluorescence response, % (concentration not given with the values);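 active means over 5% cells positive for green fluorescent reporter, or over 2% positive for both it and APC stain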;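 further: range taken on the double positive population between DMSO and positive control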
* marks the source's active call; other numbers are inactive results; i = inactive; ? = inconclusive; . = no result shown; + = active, no number.

SMILES	SENP1 inh	Myeloid diff MLP	Platelet DG rel	VLA-4 inh	Myeloid diff CP1	GFP autofluor	others
Cc1nc2ccc(Cl)cc2n1C	5	i	.	.	.	.
Cc1ccc(S(=O)(=O)N(C)C[C@@H]2OCc3cn(nn3)CCCC(=O)N([C@@H](C)CO)C[C@H]2C)cc1	1	i	.	.	i	0
CC(=O)Oc1ccc2c(=O)c(/C=N/c3cc(=O)[nH]c(=S)[nH]3)coc2c1	-12	i	-2	0	.	.
Cc1ccc(NC(=O)COC(=O)CN2C(=O)NC3(CCCC3)C2=O)cc1F	-1	i	.	-4	i	1
CC(C)C(=O)N(Cc1ccccc1)S(=O)(=O)c1ccc2c(c1)oc(=O)n2C	43*	i	0	-26	.	.	SENP1 inh conf=16;SENP1 kin conf=13
COc1ccc(C(=O)NC2CCCCCC2)cc1S(=O)(=O)N1CCCc2ccccc21	2	i	0	8	i	0
CC1=C(C(N)=O)S(=O)(=O)c2ccccc21	47*	i	19	13	.	.	SENP1 inh conf=47*;SENP1 kin conf=37
CC(=O)NC(Cc1cccc(C)c1)C(=O)NC1CCN(c2ncccc2[N+](=O)[O-])CC1 (stereo not given)	3	i	7	-6	.	.
COc1ccc(OC)c(NC(=O)c2nnn(CCc3ccccc3)c2N)c1	3	i	12	-5	.	.
COc1ccc(OC)c(C(=O)NC2CC(C)(C)Cc3c2cnn3-c2ccccc2)c1 (stereo not given)	1	?	0	-12	.	.
O=[N+]([O-])c1ccc(C=NNc2ccc(S(=O)(=O)O)cc2)cc1	73*	i	.	.	.	.	SENP1 inh conf=29;SENP1 kin conf=16
CCC(/C=C1\Oc2ccc(OC)cc2N1C)=C\c1sc2ccccc2[n+]1CCCS(=O)(=O)[O-]	-11	i	.	.	i	85*
CC(C(=O)NNS(=O)(=O)c1cccc(C(F)(F)F)c1)n1nnc(N2CCOCC2)n1 (stereo not given)	0	+	-12	-5	i	0
Cc1nn(-c2ccc3ccccc3c2)c(=O)c2ccccc12	0	i	0	-2	.	.
NS(=O)(=O)c1ccc(NC(=S)NCc2ccccc2Cl)cc1	2	i	-5	-1	i	1
C1CCN(CC2CCCCN2)CC1 (stereo not given)	45*	i	.	.	.	.	SENP1 inh conf=-2;SENP1 kin conf=1
Cc1ccc(N2C(=O)CC(C)CC2=O)cc1	1	i	-2	4	.	.
Cc1ccc(N(C(=O)Cn2nnc(-c3cccs3)n2)C(C(=O)NC2CCCC2)c2ccncc2)cc1 (stereo not given)	4	i	0	4	i	0
COc1ccc(-c2csc(C(NC(C)=O)c3ccc(F)c(F)c3)n2)cn1 (stereo not given)	-4	i	.	.	.	.
O=C(c1cccnc1)N1CCN(c2ccccc2Cl)CC1	.	.	3	11	.	.
COc1cc(/C=C/c2onc(C)c2[N+](=O)[O-])cc(OC)c1OC	49*	i	-2	19	.	.	SENP1 inh conf=9;SENP1 kin conf=10
COc1cc(/C=C(\C#N)C(=O)Nc2ccccc2F)ccc1OCCN1CCOCC1	-11	i	3	25	.	.
Cc1cc(/C=C(\C#N)C(=O)O)c(C)n1CC(C)C	1	+	1	-7	i	1
CN(C)CCNC(=O)/C(=C/c1ccc(-c2cccc(Cl)c2)o1)NC(=O)c1ccccc1	-5	i	-2	22	.	.
C(=N\Nc1nc(Nc2ccccc2)nc(N2CCCCC2)n1)/c1ccco1	.	.	7	0	.	.
COC(=O)/N=C/c1c(NCc2ccccc2)nc2c(C)cccn2c1=O	-6	i	-3	14	.	.
COc1ccc(/C=N/NC(=O)c2ccc(CN3c4cccc5cccc(c45)S3(=O)=O)cc2)cc1	-7	i	5	1	.	.
